Laboratory results from PMC3103643 (Journal of natural products, 2011).

Legend:
[1] = test system: HT-29 human colon cancer cells; assay: Cytotoxicity assay; assay type: cell-based; settings: three days incubation, SRB
Outline: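 HT-29 cells were trypsinized and seeded, then treated with test compound in DMSO at serial dilutions, with DMSO as negative control and paclitaxel as positive control, for three days at 37 °C, 5% CO2. Cells were fixed for 30 min at room temperature, washed, dried overnight and stained with SRB. Dye was solubilized in tris-base buffer and read at 515 nm. ED50 came from nonlinear regression, triplicates, two independent experiments.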

p65 subunit of NF-κB = p65 subunit of NF-κB (Homo sapiens, UniProt Q04206); assay: Enzyme-based ELISA NF-κB p65 inhibition assay; settings: read-out: NF-κB p65 inhibition IC50, HeLa cell nuclear extracts
Chain of p65 subunit of NF-κB (Q04206 whole entry): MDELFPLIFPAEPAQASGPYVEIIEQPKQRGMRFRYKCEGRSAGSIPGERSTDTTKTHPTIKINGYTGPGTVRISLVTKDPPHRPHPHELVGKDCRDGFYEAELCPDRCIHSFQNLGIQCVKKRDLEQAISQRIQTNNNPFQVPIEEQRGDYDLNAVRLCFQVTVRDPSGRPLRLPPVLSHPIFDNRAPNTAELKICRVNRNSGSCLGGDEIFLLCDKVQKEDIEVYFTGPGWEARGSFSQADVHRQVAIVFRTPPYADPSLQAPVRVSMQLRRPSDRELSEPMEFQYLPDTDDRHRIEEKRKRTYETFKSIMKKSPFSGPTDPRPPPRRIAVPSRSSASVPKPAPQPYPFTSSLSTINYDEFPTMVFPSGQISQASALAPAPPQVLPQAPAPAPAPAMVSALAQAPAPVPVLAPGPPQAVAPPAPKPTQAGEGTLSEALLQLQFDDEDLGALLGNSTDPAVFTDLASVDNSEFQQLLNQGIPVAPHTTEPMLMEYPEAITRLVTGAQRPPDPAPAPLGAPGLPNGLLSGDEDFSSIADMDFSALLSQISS

[2] = test system: HT-29 (colon adenocarcinoma), MCF-7 (breast cancer), and MDA-MB-435 (melanoma); assay: In vivo hollow fiber assay; set-up: species or system human; settings: highest dose used 20 mg/kg; ip
Outline: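 Hollow fibers carried HT-29, MCF-7 and MDA-MB-435 cells. Test compounds and the paclitaxel positive control were dosed ip across 1–20 mg/kg.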

Compound	cytotoxicity ED50 towards HT-29 cells [1] [nM]	IC50 (p65 subunit of NF-κB) [nM]	activity in in vivo hollow fiber assay [2]
1,3,7-trihydroxy-2,4-diisoprenylxanthone [Compound 5]	>10000	2900	–
COc1c(OC(C)=O)cc2oc3cc(OC(C)=O)c(CC=C(C)C)c(O)c3c(=O)c2c1CC=C(C)C [Compound 8, 3,6-di-O-acetyl-α-mangostin]	–	–	inactive
